Experiments:
healthy male subjects [1] = experiment: NeuroCart body sway; assay type: in vivo, human; conditions: 12-hour post-dose period
Summary of the method: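 Single-dose, placebo-controlled study in fasted healthy men, tested twice pre-dose and at 0.5–10 h post-dose. Anteroposterior sway was recorded with eyes closed using a Wright-type ataxiameter. Movements over 2 min were integrated and expressed in mm. Values were ln-transformed, and change from baseline over 12 h was analysed by MMRM against pooled placebo, baseline as covariate, then back-transformed.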

healthy male subjects [2] = experiment: Treatment emergent adverse events; assay type: in vivo, human; conditions: for Incidence of TEAE: Dizziness / Incidence of TEAE: Dizziness postural / Incidence of TEAE: Fatigue / Incidence of TEAE: Headache / Incidence of TEAE: Nausea / Incidence of TEAE: Oropharyngeal pain / Incidence of TEAE: Presyncope / Incidence of TEAE: Pruritus / Incidence of TEAE: Somnolence / Incidence of TEAE: Vomiting: n = 8
healthy male subjects [3] = experiment: ECG, QTcF interval; assay type: in vivo, human
Summary of the method: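 Randomized, double-blind, placebo-controlled single ascending dose study in healthy men, dosed 3–200 mg after an overnight fast. 12-lead ECGs were recorded in triplicate, 1 min apart, after 5 min rest in the semi-recumbent position, at scheduled times. QTc and other intervals were derived automatically from the digital ECGs by the Marquette 12SL algorithm.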

α1A‐adrenoceptor = target: T1, α1A‐adrenoceptor (Homo sapiens, UniProt P35348); experiment: In vitro binding affinity, α1A-adrenoceptor; conditions: read-out: Ki, α1A-adrenoceptor; preclinical in vitro panel
T1 sequence (P35348 1-466): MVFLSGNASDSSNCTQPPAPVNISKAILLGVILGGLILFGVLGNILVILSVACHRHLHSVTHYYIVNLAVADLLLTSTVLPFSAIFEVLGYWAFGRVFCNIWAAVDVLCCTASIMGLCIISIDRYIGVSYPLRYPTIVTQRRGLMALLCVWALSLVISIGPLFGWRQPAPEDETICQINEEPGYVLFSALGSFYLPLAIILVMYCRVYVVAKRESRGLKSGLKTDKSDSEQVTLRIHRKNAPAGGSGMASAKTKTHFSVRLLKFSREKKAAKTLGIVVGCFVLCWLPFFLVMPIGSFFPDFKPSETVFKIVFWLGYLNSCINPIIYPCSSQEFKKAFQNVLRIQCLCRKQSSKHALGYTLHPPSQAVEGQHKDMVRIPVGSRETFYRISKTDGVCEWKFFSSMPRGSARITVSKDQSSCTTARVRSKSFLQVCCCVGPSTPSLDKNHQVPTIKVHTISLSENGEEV

NMDA receptor = experiment: In vitro binding affinity, NMDA receptor; conditions: read-out: Ki, NMDA receptor; preclinical in vitro panel
rats = experiment: Preclinical multiple dose toxicology study in rats; assay type: in vivo
dogs = experiment: Preclinical multiple dose toxicology study in dogs; assay type: in vivo
hERG channel = hERG channel (Homo sapiens, UniProt Q12809); experiment: In vitro hERG channel testing; assay type: biochemical
Chain of hERG channel (Q12809 whole entry): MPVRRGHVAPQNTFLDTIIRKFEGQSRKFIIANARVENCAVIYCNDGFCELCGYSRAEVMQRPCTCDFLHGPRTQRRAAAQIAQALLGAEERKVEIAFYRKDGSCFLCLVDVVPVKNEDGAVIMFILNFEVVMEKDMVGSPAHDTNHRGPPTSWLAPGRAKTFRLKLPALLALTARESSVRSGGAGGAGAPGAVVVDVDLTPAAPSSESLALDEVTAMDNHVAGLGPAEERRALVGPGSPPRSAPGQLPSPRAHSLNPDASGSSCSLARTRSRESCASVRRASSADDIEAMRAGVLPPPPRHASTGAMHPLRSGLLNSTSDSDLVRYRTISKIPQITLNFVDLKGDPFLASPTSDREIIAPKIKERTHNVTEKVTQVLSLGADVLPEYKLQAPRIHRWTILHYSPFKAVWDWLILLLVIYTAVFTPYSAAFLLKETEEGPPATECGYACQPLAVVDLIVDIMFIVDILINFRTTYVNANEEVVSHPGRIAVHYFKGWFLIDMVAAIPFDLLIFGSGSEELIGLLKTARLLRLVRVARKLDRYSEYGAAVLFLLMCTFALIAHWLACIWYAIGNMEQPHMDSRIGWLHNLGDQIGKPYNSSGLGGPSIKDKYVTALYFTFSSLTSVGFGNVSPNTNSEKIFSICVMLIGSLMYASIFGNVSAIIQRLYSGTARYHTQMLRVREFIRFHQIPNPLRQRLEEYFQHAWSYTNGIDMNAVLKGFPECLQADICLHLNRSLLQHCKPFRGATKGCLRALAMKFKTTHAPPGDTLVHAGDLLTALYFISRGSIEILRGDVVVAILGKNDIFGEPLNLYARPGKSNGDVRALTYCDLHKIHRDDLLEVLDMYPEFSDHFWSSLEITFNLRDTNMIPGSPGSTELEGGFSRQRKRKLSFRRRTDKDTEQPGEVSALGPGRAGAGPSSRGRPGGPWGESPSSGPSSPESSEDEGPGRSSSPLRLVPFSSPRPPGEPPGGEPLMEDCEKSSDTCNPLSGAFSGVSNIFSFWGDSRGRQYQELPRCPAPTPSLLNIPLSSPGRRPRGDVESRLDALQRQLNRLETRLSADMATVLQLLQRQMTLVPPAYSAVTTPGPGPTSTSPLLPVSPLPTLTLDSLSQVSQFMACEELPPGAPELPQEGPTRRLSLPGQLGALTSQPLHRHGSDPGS

CN1CCC23CCCCC2C1Cc1ccc(C(N)=O)cc13 (stereo not drawn) [ALKS 7119, (9α, 13α)‐17‐methylmorphinan‐3‐carboxamide]
Body sway, LSM CFB (healthy male subjects [1]; 3 mg single oral dose): −0.14 LOG mm
Body sway, LSM CFB (healthy male subjects [1]; 10 mg single oral dose): 0.16 LOG mm
Body sway, LSM CFB (healthy male subjects [1]; 25 mg single oral dose): −0.03 LOG mm
Body sway, LSM CFB (healthy male subjects [1]; 50 mg single oral dose): 0.12 LOG mm
Body sway, LSM CFB (healthy male subjects [1]; 75 mg single oral dose): −0.06 LOG mm
Body sway, LSM CFB (healthy male subjects [1]; 100 mg single oral dose): 0.08 LOG mm
Incidence of TEAE: Dizziness (healthy male subjects [2]; 3 mg single oral dose): 0
Incidence of TEAE: Dizziness postural (healthy male subjects [2]; 3 mg single oral dose): 0
Incidence of TEAE: Fatigue (healthy male subjects [2]; 3 mg single oral dose): 3
Incidence of TEAE: Headache (healthy male subjects [2]; 3 mg single oral dose): 0
Incidence of TEAE: Nausea (healthy male subjects [2]; 3 mg single oral dose): 0
Incidence of TEAE: Oropharyngeal pain (healthy male subjects [2]; 3 mg single oral dose): 0
Incidence of TEAE: Presyncope (healthy male subjects [2]; 3 mg single oral dose): 0
Incidence of TEAE: Pruritus (healthy male subjects [2]; 3 mg single oral dose): 0
Incidence of TEAE: Somnolence (healthy male subjects [2]; 3 mg single oral dose): 0
Incidence of TEAE: Vomiting (healthy male subjects [2]; 3 mg single oral dose): 0
Incidence of TEAE: Dizziness (healthy male subjects [2]; 10 mg single oral dose): 0
Incidence of TEAE: Dizziness postural (healthy male subjects [2]; 10 mg single oral dose): 0
Incidence of TEAE: Fatigue (healthy male subjects [2]; 10 mg single oral dose): 1
Incidence of TEAE: Headache (healthy male subjects [2]; 10 mg single oral dose): 1
Incidence of TEAE: Nausea (healthy male subjects [2]; 10 mg single oral dose): 0
Incidence of TEAE: Oropharyngeal pain (healthy male subjects [2]; 10 mg single oral dose): 0
Incidence of TEAE: Presyncope (healthy male subjects [2]; 10 mg single oral dose): 1
Incidence of TEAE: Pruritus (healthy male subjects [2]; 10 mg single oral dose): 0
Incidence of TEAE: Somnolence (healthy male subjects [2]; 10 mg single oral dose): 1
Incidence of TEAE: Vomiting (healthy male subjects [2]; 10 mg single oral dose): 0
Incidence of TEAE: Dizziness (healthy male subjects [2]; 25 mg single oral dose): 0
Incidence of TEAE: Dizziness postural (healthy male subjects [2]; 25 mg single oral dose): 0
Incidence of TEAE: Fatigue (healthy male subjects [2]; 25 mg single oral dose): 2
Incidence of TEAE: Headache (healthy male subjects [2]; 25 mg single oral dose): 0
Incidence of TEAE: Nausea (healthy male subjects [2]; 25 mg single oral dose): 0
Incidence of TEAE: Oropharyngeal pain (healthy male subjects [2]; 25 mg single oral dose): 0
Incidence of TEAE: Presyncope (healthy male subjects [2]; 25 mg single oral dose): 1
Incidence of TEAE: Pruritus (healthy male subjects [2]; 25 mg single oral dose): 0
Incidence of TEAE: Somnolence (healthy male subjects [2]; 25 mg single oral dose): 0
Incidence of TEAE: Vomiting (healthy male subjects [2]; 25 mg single oral dose): 0
Incidence of TEAE: Dizziness (healthy male subjects [2]; 50 mg single oral dose): 0
Incidence of TEAE: Dizziness postural (healthy male subjects [2]; 50 mg single oral dose): 0
Incidence of TEAE: Fatigue (healthy male subjects [2]; 50 mg single oral dose): 0
Incidence of TEAE: Headache (healthy male subjects [2]; 50 mg single oral dose): 2
Incidence of TEAE: Nausea (healthy male subjects [2]; 50 mg single oral dose): 1
Incidence of TEAE: Oropharyngeal pain (healthy male subjects [2]; 50 mg single oral dose): 0
Incidence of TEAE: Presyncope (healthy male subjects [2]; 50 mg single oral dose): 1
Incidence of TEAE: Pruritus (healthy male subjects [2]; 50 mg single oral dose): 0
Incidence of TEAE: Somnolence (healthy male subjects [2]; 50 mg single oral dose): 2
Incidence of TEAE: Vomiting (healthy male subjects [2]; 50 mg single oral dose): 0
Incidence of TEAE: Dizziness (healthy male subjects [2]; 75 mg single oral dose): 0
Incidence of TEAE: Dizziness postural (healthy male subjects [2]; 75 mg single oral dose): 0
Incidence of TEAE: Fatigue (healthy male subjects [2]; 75 mg single oral dose): 0
Incidence of TEAE: Headache (healthy male subjects [2]; 75 mg single oral dose): 3
Incidence of TEAE: Nausea (healthy male subjects [2]; 75 mg single oral dose): 3
Incidence of TEAE: Oropharyngeal pain (healthy male subjects [2]; 75 mg single oral dose): 0
Incidence of TEAE: Presyncope (healthy male subjects [2]; 75 mg single oral dose): 3
Incidence of TEAE: Pruritus (healthy male subjects [2]; 75 mg single oral dose): 0
Incidence of TEAE: Somnolence (healthy male subjects [2]; 75 mg single oral dose): 1
Incidence of TEAE: Vomiting (healthy male subjects [2]; 75 mg single oral dose): 2
Incidence of TEAE: Dizziness (healthy male subjects [2]; 100 mg single oral dose): 0
Incidence of TEAE: Dizziness postural (healthy male subjects [2]; 100 mg single oral dose): 2
Incidence of TEAE: Fatigue (healthy male subjects [2]; 100 mg single oral dose): 0
Incidence of TEAE: Headache (healthy male subjects [2]; 100 mg single oral dose): 3
Incidence of TEAE: Nausea (healthy male subjects [2]; 100 mg single oral dose): 3
Incidence of TEAE: Oropharyngeal pain (healthy male subjects [2]; 100 mg single oral dose): 0
Incidence of TEAE: Presyncope (healthy male subjects [2]; 100 mg single oral dose): 1
Incidence of TEAE: Pruritus (healthy male subjects [2]; 100 mg single oral dose): 0
Incidence of TEAE: Somnolence (healthy male subjects [2]; 100 mg single oral dose): 2
Incidence of TEAE: Vomiting (healthy male subjects [2]; 100 mg single oral dose): 1
Incidence of TEAE: Dizziness (healthy male subjects [2]; 125 mg single oral dose): 1
Incidence of TEAE: Dizziness postural (healthy male subjects [2]; 125 mg single oral dose): 0
Incidence of TEAE: Fatigue (healthy male subjects [2]; 125 mg single oral dose): 0
Incidence of TEAE: Headache (healthy male subjects [2]; 125 mg single oral dose): 2
Incidence of TEAE: Nausea (healthy male subjects [2]; 125 mg single oral dose): 2
Incidence of TEAE: Oropharyngeal pain (healthy male subjects [2]; 125 mg single oral dose): 0
Incidence of TEAE: Presyncope (healthy male subjects [2]; 125 mg single oral dose): 0
Incidence of TEAE: Pruritus (healthy male subjects [2]; 125 mg single oral dose): 1
Incidence of TEAE: Somnolence (healthy male subjects [2]; 125 mg single oral dose): 0
Incidence of TEAE: Vomiting (healthy male subjects [2]; 125 mg single oral dose): 0
Incidence of TEAE: Dizziness (healthy male subjects [2]; 150 mg single oral dose): 1
Incidence of TEAE: Dizziness postural (healthy male subjects [2]; 150 mg single oral dose): 0
Incidence of TEAE: Fatigue (healthy male subjects [2]; 150 mg single oral dose): 1
Incidence of TEAE: Headache (healthy male subjects [2]; 150 mg single oral dose): 2
Incidence of TEAE: Nausea (healthy male subjects [2]; 150 mg single oral dose): 5
Incidence of TEAE: Oropharyngeal pain (healthy male subjects [2]; 150 mg single oral dose): 0
Incidence of TEAE: Presyncope (healthy male subjects [2]; 150 mg single oral dose): 3
Incidence of TEAE: Pruritus (healthy male subjects [2]; 150 mg single oral dose): 0
Incidence of TEAE: Somnolence (healthy male subjects [2]; 150 mg single oral dose): 1
Incidence of TEAE: Vomiting (healthy male subjects [2]; 150 mg single oral dose): 1
Incidence of TEAE: Dizziness (healthy male subjects [2]; 175 mg single oral dose): 0
Incidence of TEAE: Dizziness postural (healthy male subjects [2]; 175 mg single oral dose): 0
Incidence of TEAE: Fatigue (healthy male subjects [2]; 175 mg single oral dose): 0
Incidence of TEAE: Headache (healthy male subjects [2]; 175 mg single oral dose): 0
Incidence of TEAE: Nausea (healthy male subjects [2]; 175 mg single oral dose): 5
Incidence of TEAE: Oropharyngeal pain (healthy male subjects [2]; 175 mg single oral dose): 0
Incidence of TEAE: Presyncope (healthy male subjects [2]; 175 mg single oral dose): 4
Incidence of TEAE: Pruritus (healthy male subjects [2]; 175 mg single oral dose): 0
Incidence of TEAE: Somnolence (healthy male subjects [2]; 175 mg single oral dose): 1
Incidence of TEAE: Vomiting (healthy male subjects [2]; 175 mg single oral dose): 0
Incidence of TEAE: Dizziness (healthy male subjects [2]; 200 mg single oral dose): 2
Incidence of TEAE: Dizziness postural (healthy male subjects [2]; 200 mg single oral dose): 0
Incidence of TEAE: Fatigue (healthy male subjects [2]; 200 mg single oral dose): 1
Incidence of TEAE: Headache (healthy male subjects [2]; 200 mg single oral dose): 3
Incidence of TEAE: Nausea (healthy male subjects [2]; 200 mg single oral dose): 3
Incidence of TEAE: Oropharyngeal pain (healthy male subjects [2]; 200 mg single oral dose): 0
Incidence of TEAE: Presyncope (healthy male subjects [2]; 200 mg single oral dose): 1
Incidence of TEAE: Pruritus (healthy male subjects [2]; 200 mg single oral dose): 2
Incidence of TEAE: Somnolence (healthy male subjects [2]; 200 mg single oral dose): 1
Incidence of TEAE: Vomiting (healthy male subjects [2]; 200 mg single oral dose): 0
Subjects reporting TEAEs (healthy male subjects [2]; all ALKS 7119 doses, 51 of 80 subjects (placebo 40%)): 64%
Subjects with QTcF increases from baseline of 30–60 ms (healthy male subjects [3]; all ALKS 7119 groups, only at 50 mg or higher, none in placebo): 8.8%
QTcF interval increases compared to baseline (healthy male subjects [3]; doses of ≥50 mg): 30 to 60 ms
Highest individual QTcF value (healthy male subjects [3]; subject treated with 200 mg): 475 ms
Increase of QTcF compared to baseline at highest individual value (healthy male subjects [3]; subject treated with 200 mg): 33 ms
Ki (α1A‐adrenoceptor): 0.98 µM
Ki (NMDA receptor): 7.44 µM
human equivalent dose (HED) of NOAEL (rats; rat NOAEL, body surface area extrapolation per FDA guidelines): 96 mg
NOAEL (rats; rats, multiple dose toxicology): 10 mg/kg
human equivalent dose (HED) of NOAEL (dogs; dog NOAEL): 97.2 mg
NOAEL (dogs; dogs, multiple dose toxicology): 3 mg/kg
hERG IC50 (hERG channel): 54.3488 µg/mL
IC50 (hERG channel; read-out: hERG IC50): 191 µM
